Assay outcomes: PubChem BioAssay, several laboratories
Hep lipid drop = modulators of hepatic lipid droplet formation; AML12 mouse hepatocytes, oleate lipid droplets, BODIPY imaging; inhibition, % at 6.5 µM; 0.4% of 240,000 active; AID 1656;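 active = lipid droplet intensity inhibited by at least 50%, with more than 500 cells counted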
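material = mouse AML12 hepatocyte cell line, fixed after treatment | also added = 100 µM oleic acid challenge | doses = compound at 6.5 µM only | schedule = overnight exposure | technique = Image-based BODIPY and DAPI two-channel analysis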
ADAM10 inh = inhibits human ADAM10 | O14672 | inhibition, % at 7 µM | recombinant ADAM10, EDANS/DABCYL FRET peptide cleavage, 3 h | AID 720582 | 0.62% of 370,000 active;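 active = inhibition above a per-campaign cutoff equal to the mean of compounds falling between control-based bounds plus 3 SD, cut at about 20% in these data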;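 also: 0% = DMSO wells while the 100% control is not disclosed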
Target sequence (O14672 214-748 limits assumed): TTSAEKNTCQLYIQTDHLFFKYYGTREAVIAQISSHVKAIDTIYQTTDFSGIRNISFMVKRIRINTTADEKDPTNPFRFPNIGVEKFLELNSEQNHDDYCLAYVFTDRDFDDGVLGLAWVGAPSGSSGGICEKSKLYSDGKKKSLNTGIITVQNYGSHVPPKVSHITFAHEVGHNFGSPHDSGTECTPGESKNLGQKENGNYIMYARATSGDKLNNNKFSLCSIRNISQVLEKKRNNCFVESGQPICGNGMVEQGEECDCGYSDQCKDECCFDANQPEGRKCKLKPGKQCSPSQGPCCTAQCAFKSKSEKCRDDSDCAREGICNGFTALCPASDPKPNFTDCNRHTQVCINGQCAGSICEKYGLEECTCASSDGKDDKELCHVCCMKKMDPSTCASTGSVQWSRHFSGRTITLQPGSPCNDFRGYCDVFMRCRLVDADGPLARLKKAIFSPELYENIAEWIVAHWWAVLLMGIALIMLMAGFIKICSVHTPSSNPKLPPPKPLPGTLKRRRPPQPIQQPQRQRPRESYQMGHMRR
aDG glyco up = increases alpha dystroglycan glycosylation. Pro5-aDG cells, alpha-DG glycosylation AlphaScreen (IIH6); 0% Pro5, 100% B10-LARGE cell signal. activation, % at 10 µM. 0.22% of 360,000 active;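 active = activation of at least 8% versus controls, or a plate z-score of at least 8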;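 also: Pro5 are CHO cells carrying HIG-tagged alpha-DG that lacks glycosylation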
V-ATPase pH = yeast V-ATPase proton transport regulation by pHLuorin; S. cerevisiae, pHLuorin cytosolic pH fluorescence; response, % at 10 µM; 0.37% of 350,000 active; AID 504577; in the data active = response mostly above about 7.3%, no sharp cut-off; inactive = mostly below about 5.4%; also: actives read high
ADAM17 inh = ADAM17 inhibition, QFRET primary screen; inhibition, % at 6.95 µM; recombinant ADAM17, EDANS/DABCYL FRET peptide cleavage; AID 720648; 0.83% of 370,000 active;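 active = inhibition above the mean of compounds lying between control limits plus 3 SD, set per campaign, cut at about 8.5% in these data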;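 also: 0% = DMSO-only wells as the low control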
MPTP block = inhibitors of mitochondrial permeability transition pore | isolated mouse mitochondria, Ca2+ swelling absorbance, 30 min | inhibition, % at 10 µM | 1.4% of 360,000 active;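 active = inhibition of 50% or more, scaled per plate between neutral and stimulator controls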;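 also: 0% = DMSO wells given calcium and 100% = 1 mM EGTA wells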
ADAM10 confirm = human ADAM10 inhibition, confirmation. shares compounds with ADAM10 inh. ADAM10 QFRET peptide cleavage, EDANS fluorescence. inhibition, % at 6.95 µM. 1% of 2,100 active;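 active = inhibition above about 20% chosen separately for each screening run, limit read from the data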;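 also: 0% = DMSO wells and 100% = marimastat wells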
ADAM17 counter = ADAM17 inhibition, counter-screen for ADAM10 exosite hits; inhibition, % at 6.95 µM; ADAM17 QFRET peptide cleavage, EDANS fluorescence; shares compounds with ADAM10 inh; 0.5% of 2,100 active; AID 743214;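 active = mean triplicate inhibition above the solvent-only control wells' mean plus 3 SD, cut at about 12% in these data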;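 also: 0% = DMSO wells and 100% = marimastat wells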
ADAM10 counter = ADAM10 inhibition, counter-screen for ADAM17 exosite hits; shares compounds with ADAM17 inh; recombinant ADAM10, EDANS/DABCYL FRET peptide cleavage, 3 h; inhibition, % at 6.95 µM; 47% of 2,900 active;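 active = mean inhibition over the triplicate runs exceeds the activity threshold set in the earlier primary screen, cut at about 20% in these data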;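 also: 0% = DMSO wells and 100% = marimastat wells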
ADAM17 confirm = human ADAM17 inhibition, confirmation; recombinant ADAM17, EDANS/DABCYL QFRET peptide cleavage; AID 743257; shares compounds with ADAM17 inh; inhibition, % at 6.95 µM; 65% of 2,900 active;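 active = mean inhibition across replicates above the hit cutoff set in the primary screen, cut at about 8.5% in these data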;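 also: 0% = DMSO wells and 100% = marimastat wells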
* = called active by the depositor; · = no result given. Compounds with a hit are over-represented: about 3.1% of the library has one in this group of screens.

SMILES	Hep lipid drop	ADAM10 inh	aDG glyco up	V-ATPase pH	ADAM17 inh	MPTP block	ADAM10 confirm	ADAM17 counter	ADAM10 counter	ADAM17 confirm
CC(CCc1ccc(O)cc1)NC(c1ccccc1)c1ccc(Cl)cc1 (stereo unspecified)	-25	28*	0	1	12*	2	6	2	29*	24*
O=C(CSc1nc2ccccc2c(=O)n1-c1ccc(F)c(Cl)c1)Nc1cccc(S(=O)(=O)N2CCOCC2)c1	-3	20*	0	-7	10*	1	8	2	30*	20*
CC(=O)Nc1ccc2nc(CN3CCN(CC(C)C)C(CCO)C3)ccc2c1 (stereo unspecified)	3	-64	0	4	-24	1	·	·	·	·
COc1cc(C(=O)Nc2ccc(S(=O)(=O)N3CCc4ccccc43)cc2)cc(OC)c1OC	-3	26*	0	1	11*	6	6	2	26*	16*
CC(C)(NO)/C(=N/O)c1cccs1	·	8	0	-4	9.2*	0	·	·	5	5
Cn1c(=Nc2ccc(N3CCOCC3)cc2)ccc2ccccc21	·	5	3	-2	8	0	·	·	·	·
C=CCN(CC#Cc1ccccc1)CC=C	·	-1	·	·	0	·	·	·	·	·
CCCCC[C@H](C)N1C[C@H](COCc2ccccc2)Oc2cc(N3CC[C@@H](O)C3)ccc2S1(=O)=O	·	7	0	·	7	3	·	·	·	·
O=C(NCCCc1ccccc1)[C@H](Cc1c[nH]c2ccccc12)NC1(C(=O)NCCc2c[nH]c3ccccc23)CCC1	·	31*	·	·	16*	·	10	3	30*	14*
CCCC1(c2ccccc2)NC(=O)N(CC(=O)NCc2ccc(C)cc2)C1=O (stereo unspecified)	23	-6	0	3	0	0	·	·	·	·
CC(O)(c1ccc(F)c(F)c1)c1nc(-c2cc3ccccc3o2)cs1 (stereo unspecified)	·	27*	0	·	9.6*	32	12	3	36*	18*
COC(=O)[C@]12C[C@H](CC(=O)NCCc3ccccc3OC)C(=O)N(Cc3ccc4c(c3)OCO4)C1=C[C@H](C(C)C)O[C@@H]2C1CC1	·	3	·	·	4	·	·	·	·	·
CCc1ccc(NC(=O)C(C)OC(=O)c2ccc(NS(=O)(=O)c3ccc(C)c([N+](=O)[O-])c3)cc2)cc1 (stereo unspecified)	48	29*	0	-3	12*	16	5	1	27*	17*
COC(=O)[C@]12C[C@H](CC(=O)NCC34CC5CC(CC(C5)C3)C4)C(=O)N(CCC3=CCCCC3)C1=C[C@H](C(C)C)O[C@@H]2C1CC1	·	12	·	·	1	·	·	·	·	·
COc1cc(CNc2ncnc3c2ncn3[C@H]2CN(Cc3cccc(C(F)(F)F)c3)C[C@@H](CO)O2)cc(OC)c1OC	·	23*	0	·	9.7*	0	1	-1	14	10*
Cc1ccc(-c2nn(-c3ccccc3)cc2C=C2SC(=S)N(CCS(=O)(=O)O)C2=O)cc1	·	11	0	·	1	2	·	·	·	·
C[C@H]1[C@@H](NC(=O)c2ccc(C(F)(F)F)cc2)CC[C@@]23CCCN2C(=O)CCC[C@@H]13	·	0	·	·	1	·	·	·	·	·
CNc1cc(-n2nc(C)cc2-c2ccccc2)ncn1	·	1	0	-2	-8	0	·	·	·	·
COC(=O)[C@]12C[C@H](CC(=O)N3CCCC3)C(=O)N(Cc3ccc(Cl)cc3Cl)C1=C[C@H](C1CCCC1)O[C@@H]2C	·	-2	·	·	-4	·	·	·	·	·
Cc1cccc2cc(CN(Cc3ccco3)C(=O)Nc3cccc(C#N)c3)c(Cl)nc12	·	29*	1	0	9.9*	25	11	3	42*	23*
O=C(Nc1ccccn1)c1cc(-c2cccc(Cl)c2)nc2ccccc12	·	0	0	1	-5	4	·	·	·	·
COc1ccc(/C=N\NC(=O)c2ccccc2)cc1COc1ccccc1	1	3	0	-2	5	0	·	·	·	·
CCCCN1C(=O)N2Cc3cc(OC)ccc3C2CS1(=O)=O (stereo unspecified)	·	-4	·	·	-2	·	·	·	·	·
Cc1ccc(-c2ccc(CN3C(CC(C)C)C(=O)N(Cc4cn(CCC5OCCO5)nn4)CCS3(=O)=O)cc2)cc1 (stereo unspecified)	·	26*	0	1	9.8*	-2	6	3	26*	23*
C=CC[C@H](CC(=O)N(CCO)Cc1ccccc1)C(=O)N[C@@H](COC(=O)[C@@H](CC=C)Cc1ccc(F)cc1)Cc1c[nH]c2ccccc12	·	37*	0	-1	14*	0	7	3	45*	25*
SMILES	Hep lipid drop	ADAM10 inh	aDG glyco up	V-ATPase pH	ADAM17 inh	MPTP block	ADAM10 confirm	ADAM17 counter	ADAM10 counter	ADAM17 confirm
CC(C)C[C@H](NC(=O)c1nc[nH]c1C(=O)NC1CCN(C(=O)OC(C)(C)C)CC1)C(=O)OC(C)(C)C	-33	24*	0	3	9.4*	-1	3	0	32*	16*
COc1ccc(CN(C(=O)c2oc3cc(C)c(C)cc3c2C)C2CCS(=O)(=O)C2)cc1OC (stereo unspecified)	-8	6	0	2	9.7*	0	·	·	13	9.4*
CC(C)C[C@H](NC(=O)c1nc[nH]c1C(=O)N1CCN(C(=O)OC(C)(C)C)CC1)C(=O)OCc1ccccc1	11	25*	0	-1	9.9*	-4	2	1	27*	11*
O=C(Nc1cccc2ccccc12)c1ccc(OC(=S)N2CCOCC2)cc1	·	21*	2	9	9.7*	4	5	3	16	11*
O=C(Nc1ccc(C(O)(C(F)(F)F)C(F)(F)F)cc1)c1c(F)cccc1F	·	8	·	·	2	·	·	·	·	·
CSc1ccccc1OCc1cc(C(=O)N2CCc3[nH]cnc3C2c2ccccn2)no1 (stereo unspecified)	10	25*	0	1	11*	-1	8	3	-1	2
